Hits are enriched below; roughly 2.3% of the tested compounds scored in any of these assays.
ZTA DNA inh – ZTA (EBV) inhibition in EBNA-1 counter-screen; inhibition, % at 11 µM; AID 2234; actives 0.15% (n = 320,000); P03206; ZTA-DNA binding, fluorescence polarization; in the data active = inhibition above about 33%
EBV gp42 inh – inhibitors of Epstein-Barr virus glycoprotein 42. inhibition, % (tested at 21.74 µM). Q1HVG2. AID 1085. Fluorescence polarization binding assay, mP read-out. actives 0.42% (n = 220,000); in the data active = inhibition above about 50%
Target sequence (Q1HVG2 whole entry, looked up): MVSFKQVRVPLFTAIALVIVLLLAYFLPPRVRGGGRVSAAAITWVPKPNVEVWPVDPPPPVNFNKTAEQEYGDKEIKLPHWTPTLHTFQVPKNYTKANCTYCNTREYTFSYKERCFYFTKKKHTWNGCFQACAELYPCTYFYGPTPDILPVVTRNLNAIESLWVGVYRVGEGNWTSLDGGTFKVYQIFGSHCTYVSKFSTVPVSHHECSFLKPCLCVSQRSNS
HCV core dimer – HCV core protein dimerization inhibition; actives 0.33% (n = 300,000); TR-FRET GST/Flag-core106 dimerization, 1536-well; inhibition, % at 5 µM;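 active = inhibition above the mean of all tested compounds plus 3 SD, set per screening campaign, cut at about 45% in these data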
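Assay system: tagged HCV core106 pair (GST and Flag); medium: KF-containing HEPES buffer, pH 7.45, DTT, CHAPS, BSA; also added: Eu donor and XL665 acceptor anti-tag antibodies; dosing: 5 µM single dose; timing: compound-protein-antibody incubation 4 h at 22.5 °C; signal: TR-FRET 671 and 617 nm emission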
NS3 helicase inh – inhibitors of Hepatitis C virus NS3 helicase | inhibition, % at 10.9 µM | actives 0.56% (n = 290,000) | NS3 helicase DNA unwinding, Cy5 molecular beacon fluorescence | AID 1800;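 active = inhibition above the mean of all tested compounds plus 3 SD, set per campaign, cut at about 35% in these data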
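System: NS3 helicase fragment of HCV / Schedule: 1 h at 25 °C / Control set: DMSO alone as 0% and 110 µM thioflavine S as 100% / Reagent: Cy5/quencher beacon DNA duplex and ATP to start / Technique: Cy5 fluorescence / Replication: singlicate / Evaluation: % inhibition of end-to-start signal ratio versus controls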
EBNA-1 inhibitor – blocks EBNA-1 binding to DNA; EBNA-1 DNA binding, fluorescence polarization; inhibition, % at 14.8 µM; actives 0.34% (n = 300,000); in the data active = inhibition above about 28%
GPR7 antag – human neuropeptides B/W receptor 1 antagonism | P48145 | GPR7-expressing cells, fluorescence antagonist assay | inhibition, % at 4.4 µM | actives 1.1% (n = 290,000) | AID 1861; in the data active = inhibition above about 16%, passing the limit was not always enough;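 note: cells stimulated with the agonist NPW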
Target sequence (P48145 whole entry, looked up): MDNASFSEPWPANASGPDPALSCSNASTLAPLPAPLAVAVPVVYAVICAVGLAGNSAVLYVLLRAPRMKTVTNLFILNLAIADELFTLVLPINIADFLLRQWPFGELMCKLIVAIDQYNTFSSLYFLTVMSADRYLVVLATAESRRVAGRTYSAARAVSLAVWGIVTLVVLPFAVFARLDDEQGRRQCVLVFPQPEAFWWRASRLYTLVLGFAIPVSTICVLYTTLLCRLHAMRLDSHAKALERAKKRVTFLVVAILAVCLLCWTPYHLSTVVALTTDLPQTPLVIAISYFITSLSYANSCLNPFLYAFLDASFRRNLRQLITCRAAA
Numbers stand for hits; – = inactive; · = not tested or not shown.

SMILES	ZTA DNA inh	EBV gp42 inh	HCV core dimer	NS3 helicase inh	EBNA-1 inhibitor	GPR7 antag
CC1(O)C(=O)C=C2C=C(c3ccc(C#N)cc3)OC=C2C1=O (centres undefined)	–	·	55	·	–	·
O=C(/C=C/c1cn(-c2ccccc2)nc1-c1cccnc1)N1CCCC1	·	–	·	–	·	–
O=C(Nc1oc2ccccc2c(=O)c1-c1ccc(Br)cc1)c1ccco1	–	·	63	–	–	–
O=C(/C=C/c1ccccc1Cl)Nc1cccc(O)c1	–	–	–	–	–	22
Cc1ccc(N=Nc2[nH]c3ccccc3c2O)cc1	–	100	–	–	–	–
COc1ccc(C2C(C#N)=C(N)SC(N)=C2C#N)cc1OC	–	–	61	–	–	–
O=[N+]([O-])c1ccc2[nH]c(O)c(N=NC(=S)Nc3cccnc3)c2c1	–	59	–	–	–	–
O=C(N/N=C/c1ccccc1Cl)c1nc2ccc([N+](=O)[O-])cc2c(=O)[nH]1	–	97	–	–	–	–
Cc1cc(CN2CCN(CC(=O)Nc3cc(C(F)(F)F)ccc3-n3cncn3)CC2)no1	–	·	·	·	·	·
Cc1ccc(C2=NN=C(NC(=O)CSc3nnc4c5ccccc5n(C)c4n3)SC2)cc1	–	–	–	52.6	–	–
CC(C)=CCC/C(C)=C/CC(C)(C)CNCCN1CCNCC1	–	–	–	–	–	–
C=CCOC(=O)C1=C(C)N=C2SCCC(=O)N2C1c1ccc(OC(=O)c2ccco2)cc1 (centres undefined)	–	–	–	–	–	25
N#CC1=C(c2ccc(-c3ccccc3)cc2)COC1=O	–	–	52	–	–	–
COc1ccccc1/C=C(/CC(=O)NCc1ccccc1)c1nc2ccccc2s1	–	–	49	–	–	–
CC(NC(=O)c1cc(-c2cccnc2)nc2ccc(Br)cc12)C1CCCO1 (centres undefined)	150.8	·	–	–	160.0	–
CC1=NOC(=O)/C1=C\c1ccc(-c2cc(Cl)ccc2Cl)o1	–	95	–	–	–	–
C=CCc1cccc(C=Nc2cc(Br)ccc2O)c1O	–	101	–	–	–	–
CC1CC(C)(C)N(C(=O)CSc2ccc(-c3ccc(F)cc3)nn2)c2ccccc21 (centres undefined)	–	–	–	–	–	–
O=[N+]([O-])c1ccc2nc(-c3ccc(Cl)cc3)n(OCc3ccccc3)c2c1	–	–	–	–	–	–
CC(=O)c1ccc(OCC(=O)Nc2ccccc2N2CCCC2)cc1	–	·	–	–	–	–
CCOC(=O)C1(CC2CCCCO2)CCN(S(=O)(=O)c2cc(C)cs2)CC1 (centres undefined)	–	–	–	–	–	–
CCc1ccc(NC(=O)c2ccc3ncsc3c2)cc1	·	146.0	·	–	·	–
COCc1c(Br)c(C)nc(OCC(=O)N/N=C/c2cc(C)n(-c3ccc([N+](=O)[O-])cc3)c2C)c1C#N	–	–	48	–	–	–
Oc1ccccc1CNc1ccc(Br)cn1	–	–	–	–	–	68.5
COc1ccc(N(CC(=O)N/N=C/c2ccc(-c3ccc([N+](=O)[O-])cc3)o2)S(=O)(=O)c2ccc(C)cc2)cc1	–	–	52.4	–	–	–
SMILES	ZTA DNA inh	EBV gp42 inh	HCV core dimer	NS3 helicase inh	EBNA-1 inhibitor	GPR7 antag
Cc1ccc(-c2cc3nc4c(c(=O)n3[nH]2)CCCC4)cc1	–	·	–	–	–	–
CCOC(=O)C(C(=O)OCC)c1cc(Br)c2noc3c2c1C(=O)c1ccccc1-3	–	133.0	–	–	–	–
CN(C)CC(=O)Nc1cc(C(F)(F)F)ccc1Cl	–	–	–	–	–	–
COc1ccccc1N1CCN(C(=O)c2noc(C(C)C)c2[N+](=O)[O-])CC1	–	·	–	–	–	–
C=CCNC(N)=S	–	·	–	–	–	–
CCOc1ccc(OCCCC(=O)N2CCN(S(=O)(=O)c3ccc(Cl)cc3)CC2)cc1	–	·	–	·	–	·
C=CCNC(=S)NCC	–	–	–	–	–	–
O=C(NCC(=O)N(Cc1ccco1)C(C(=O)NC1CCCC1)c1ccncc1)c1cccs1 (centres undefined)	–	–	–	–	–	–
CCN(CC)C(=O)CC(c1cc(OC)c(OC)c(OC)c1)c1c(OC)cc(OC)c2c(-c3ccccc3)cc(=O)oc12 (centres undefined)	–	98.8	–	·	–	·
COc1ccc2c(c1)CCC1=C2NC(=S)NC1c1ccc(N(C)C)cc1 (centres undefined)	–	–	–	–	–	–
Cc1ccc(/C=c2\sc3nc(-c4ccco4)nn3c2=O)o1	–	–	61.7	–	–	–
CCCN1C=CC(=C/C=C(\C#N)C(=O)OCC)C=C1	–	–	–	–	–	–
COc1ccc(CNC(=O)COC(=O)CC(NC(N)=O)c2ccc(Cl)cc2)cc1OC (centres undefined)	–	·	·	·	·	·
O=C(COC(=O)c1cccs1)Nc1nnc(-c2ccccc2)o1	–	·	–	·	–	·
CCOc1ccccc1NC(=O)C(=O)NCCC1=CCCCC1	–	–	–	–	–	–
O=C(O)c1cnn(-c2ccccc2)c1C(F)(F)F	–	–	–	–	–	–
Cc1ccc(C)c(N2CCN(C(=O)CSc3ccsc3[N+](=O)[O-])CC2)c1	–	–	55.6	–	–	–
CN(C)c1ccc(/C=N/NC(=O)c2cc(-c3ccc4c(c3)OCO4)n[nH]2)cc1	–	–	–	–	–	–
O=C1N=C(N2CCN(c3cccc4ccccc34)CC2)S/C1=C/c1cccs1	–	–	67.2	–	–	–
O=C(CC1Sc2ncnn2C1=O)Nc1ccccc1 (centres undefined)	–	–	–	–	–	–
N#Cc1c2c(c(NCc3ccco3)n3c1nc1ccccc13)CCC2	–	–	–	–	–	–
Nc1ncnc2oc(-c3ccco3)c(-c3ccco3)c12	–	–	73	–	–	–
COC(=O)C/C=N/N=C1/NC(=O)/C(=C/C(=O)O)S1	–	–	–	–	–	–
C/C=C/C=C\C(=O)Nc1cccc(C2=NOC3(C2)C[C@@H](C(N)=O)N(C(=O)/C(C)=C/C)C3)c1 (some centres undefined)	–	–	52	·	–	·
Cc1ccc(Nc2nc(N)nc(CN3CCCCCC3)n2)c(C)c1	–	–	–	–	–	20
O=c1cc(CN2CCc3ccccc32)nc2sccn12	–	–	86	–	–	–
Cc1ccc2c(c1)N(CC(=O)NCCCN1CCOCC1)C(=O)c1cccnc1O2	–	·	–	–	–	–
C(=N\NC1=Nc2cccc3cccc1c23)/c1ccccc1	–	147.7	–	–	–	–
CCCCN(C1CCS(=O)(=O)C1)S(=O)(=O)c1ccc(OC)cc1 (centres undefined)	–	·	–	·	–	·
O=C1CCCCC1Sc1nnc(Cc2cccs2)n1CCc1ccccc1 (centres undefined)	–	–	51	–	–	–

Source: PubChem BioAssay
